Source: PMC4716540 (British Journal of Cancer, 2015)
Values joined by “and” are separate entries in the source; they are usually repeats but may differ in a detail not shown here. Equal values may be shown once.

How the values were obtained:
[1] = test system: Hsp70 in peripheral blood mononuclear cells (PBMCs); assay: Hsp70 levels in PBMCs by western blot as biomarker for Hsp90 inhibition; format: in vivo, human
Procedure, shortened: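 Patients with relapsed/refractory B-cell malignancies received the test compound by 1-h IV infusion on days 1–5 of a 14-day cycle (cohorts 14–176 mg m⁻², 3+3 design). Hsp70 was measured by western blot at an independent central laboratory, as change from baseline, and summarised descriptively by dose level.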

[2] = test system: relapsed/refractory MM and NHL; assay: Tumour response by standard criteria for MM and NHL; format: in vivo, human; conditions: for Duration of sustained SD: one patient
Procedure, shortened: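 Best tumour response was assessed over all cycles of single-agent treatment. The agent was given by 1-h IV infusion on days 1–5 of each 14-day cycle, at 14–176 mg m⁻². Treatment continued for up to 12 months or until progression, unacceptable toxicity or withdrawal. Intrapatient escalation was allowed after at least two cycles. Chemotherapy, radiotherapy and corticosteroids were excluded. Responses were summarised descriptively by dose level.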

primary myeloma cells = conditions: in the presence of bone marrow stromal cells; ref Juliger et al, 2008; cited from earlier work
[3] = test system: in vitro and in vivo models, including primary MM patient samples; conditions: ref Nakashima et al, 2010, Ishii et al, 2012; cited from earlier work
[4] = Plasma pharmacokinetics of KW-2478; format: in vivo, human
[5] = 25 evaluable patients, all doses
[6] = 14 mg m^–2 iv, day 1, n=3, mean±s.d.
[7] = 14 mg m^–2 iv, day 5, n=3, mean±s.d.
[8] = 28 mg m^–2 iv, day 1, n=3, mean±s.d.
[9] = 28 mg m^–2 iv, day 5, n=3, mean±s.d.
[10] = 47 mg m^–2 iv, day 1, n=3, mean±s.d.
[11] = 47 mg m^–2 iv, day 5, n=2, mean±s.d.
[12] = 71 mg m^–2 iv, day 1, n=3, mean±s.d.
[13] = 71 mg m^–2 iv, day 5, n=2, mean±s.d.
[14] = 99 mg m^–2 iv, day 1, n=3, mean±s.d.
[15] = 99 mg m^–2 iv, day 5, n=3, mean±s.d.
[16] = 132 mg m^–2 iv, day 1, n=6, mean±s.d.
[17] = 132 mg m^–2 iv, day 5, n=6, mean±s.d.
[18] = 176 mg m^–2 iv, day 1, n=6, mean±s.d.
[19] = 176 mg m^–2 iv, day 5, n=5, mean±s.d.

CCc1c(O)cc(O)c(C(=O)c2ccc(OCCN3CCOCC3)c(OC)c2)c1CC(=O)N(CCOC)CCOC [KW-2478]
Hsp70 induction above baseline in PBMCs ([1]; doses ⩾71 mg m^–2, 8 h after dosing on days 1 and 5): ≥ 25% | Doses at which Hsp70 levels in PBMCs increased (target inhibition inferred) ([1]; western blot): ≥ 71 mg m^–2 | Progressive disease, MM patients ([2]; 21 evaluable MM patients): 4.8% | Stable disease (SD), MM patients ([2]; 21 evaluable MM patients): 95.2% | Evaluable patients with stable disease (disease stabilisation rate) [2, 5]: 96% | Overall disease control rate [2, 5]: 96.0% | Patients with SD lasting ⩾3 months ([2]; all doses): Eight | Patients with SD lasting ⩾6 months (free of disease progression) ([2]; all doses): five | Complete or partial responses ([2]; best tumour response over all cycles): No patients achieved complete or partial responses | Stable disease (SD), NHL patients ([2]; four evaluable NHL patients): 100% | Duration of response ([2]; individual patient, MM, 99 mg m^–2): 3.1 months | Duration of response ([2]; individual patient, NHL, 99 mg m^–2): 1.5 months | Duration of response ([2]; individual patient, NHL, 176 mg m^–2): 1.3 months | Duration of response ([2]; individual patients, MM, 14 mg m^–2): 1 months and 1.4 months | Duration of response ([2]; individual patients, MM, 28 mg m^–2): 11.3 months and 0.8 months and 1.8 months | Duration of response ([2]; individual patients, MM, 47 mg m^–2): 1.3 months and 1 months | Duration of response ([2]; individual patients, MM, 71 mg m^–2): 1.1 months and 5.1 months | Duration of response ([2]; individual patients, MM, 132 mg m^–2): 1.4 months and 8.8 months and 12.9 months | Duration of response ([2]; individual patients, MM, 176 mg m^–2): 3.5 months and 1.3 months and 11.9 months and 2 months | Duration of response ([2]; individual patients, NHL, 132 mg m^–2): 1.4 months and 8.2 months | Duration of sustained SD ([2]; 132 mg m^–2 cohort): 12.9 months | Duration of sustained SD ([2]; 176 mg m^–2 cohort): 11.9 months | Activity against primary myeloma cells (primary myeloma cells): retained | Antitumour activity [3]: potent antitumour activity | AUC0–t [4, 6]: 819±403 ng h^–1 ml^–1 | AUC0–∞ [4, 6]: 992±497 ng h^–1 ml^–1 | CL (total plasma clearance) [4, 6]: 28.9±11.1 l h^–1 | Cmax [4, 6]: 645±306 ng ml^–1 | kel (elimination rate constant) [4, 6]: 0.11 ± 0.01 h⁻¹ | t½ (terminal half-life) [4, 6]: 6.05 ± 0.37 h | AUC0–t [4, 7]: 844±445 ng h^–1 ml^–1 | Cmax [4, 7]: 656±342 ng ml^–1 | AUC0–t [4, 8]: 1935±848 ng h^–1 ml^–1 | AUC0–∞ [4, 8]: 2353±1117 ng h^–1 ml^–1 | CL (total plasma clearance) [4, 8]: 23.1±15.9 l h^–1 | Cmax [4, 8]: 1620±556 ng ml^–1 | kel (elimination rate constant) [4, 8]: 0.11 ± 0.02 h⁻¹ | t½ (terminal half-life) [4, 8]: 6.48 ± 0.96 h | AUC0–t [4, 9]: 1639±768 ng h^–1 ml^–1 | Cmax [4, 9]: 1320±531 ng ml^–1 | AUC0–t [4, 10]: 2325±652 ng h^–1 ml^–1 | AUC0–∞ [4, 10]: 2758±891 ng h^–1 ml^–1 | CL (total plasma clearance) [4, 10]: 34.9±8.35 l h^–1 | Cmax [4, 10]: 1990±236 ng ml^–1 | kel (elimination rate constant) [4, 10]: 0.11 ± 0.01 h⁻¹ | t½ (terminal half-life) [4, 10]: 6.60 ± 0.69 h | AUC0–t [4, 11]: 2334±532 ng h^–1 ml^–1 | Cmax [4, 11]: 1705±785 ng ml^–1 | AUC0–t [4, 12]: 2798±432 ng h^–1 ml^–1 | AUC0–∞ [4, 12]: 3197±400 ng h^–1 ml^–1 | CL (total plasma clearance) [4, 12]: 43.0±6.80 l h^–1 | Cmax [4, 12]: 2620±585 ng ml^–1 | kel (elimination rate constant) [4, 12]: 0.11 ± 0.02 h⁻¹ | t½ (terminal half-life) [4, 12]: 6.29 ± 0.93 h | AUC0–t [4, 13]: 3681±497 ng h^–1 ml^–1 | Cmax [4, 13]: 2675±49.5 ng ml^–1 | AUC0–t [4, 14]: 4220±1251 ng h^–1 ml^–1 | AUC0–∞ [4, 14]: 4826±1504 ng h^–1 ml^–1 | CL (total plasma clearance) [4, 14]: 42.7±12.5 l h^–1 | Cmax [4, 14]: 3400±876 ng ml^–1 | kel (elimination rate constant) [4, 14]: 0.12 ± 0.003 h⁻¹ | t½ (terminal half-life) [4, 14]: 5.83 ± 0.14 h | AUC0–t [4, 15]: 3673±932 ng h^–1 ml^–1 | Cmax [4, 15]: 2977±610 ng ml^–1 | AUC0–t [4, 16]: 6910±1864 ng h^–1 ml^–1 | CL (total plasma clearance) [4, 16]: 35.0±9.99 l h^–1 | Cmax [4, 16]: 5410±1622 ng ml^–1 | kel (elimination rate constant) [4, 16]: 0.12 ± 0.01 h⁻¹ | t½ (terminal half-life) [4, 16]: 5.71 ± 0.61 h | AUC0–t [4, 17]: 7262±1331 ng h^–1 ml^–1 | Cmax [4, 17]: 5972±940 ng ml^–1 | CL (total plasma clearance) [4, 18]: 32.8±10.7 l h^–1 | Cmax [4, 18]: 6838±1961 ng ml^–1 | kel (elimination rate constant) [4, 18]: 0.13 ± 0.01 h⁻¹ | t½ (terminal half-life) [4, 18]: 5.43 ± 0.39 h | AUC0–t [4, 19]: 8355±2496 ng h^–1 ml^–1 | Cmax [4, 19]: 6062±1411 ng ml^–1 | Mean t½, range across dose levels ([4]; 14–176 mg m^–2): 5.4 to 6.6 h | Total CL, range of means across dose levels ([4]; 14–176 mg m^–2): 23.1–43.0 l h^–1 | Manner of plasma concentration decline ([4]; after end of infusion, rapid distribution phase and slower elimination phase): biphasic | Mean Cmax and AUC values in relation to dose ([4]; days 1 and 5): increased linearly in relation to dose | Accumulation from days 1 to 5 (Cmax, AUC) ([4]; once daily days 1–5): no relevant accumulation | Terminal half-life ([4]; plasma, iv infusion over 1 h): ~6 h
